Source: PubChem BioAssay (Broad Institute)
In the library only some 3.5% were active in any assay of this set; here they are far more common.
PglD DTNB: inhibitors of Campylobacter jejuni PglD acetyltransferase; purified PglD enzyme, DTNB colorimetric CoA detection; inhibition, % at 12.5 µM; hit rate 0.098% among 360,000; AID 602405; in the data active = inhibition above about 16%, passing the limit was not always enough; inconclusive = no clear call, values can overlap the other calls
DENV2 CPE rescue: DENV2-induced cell death inhibition; hit rate 1.7% among 350,000; AID 651640; CPE inhibition, % at 9.99 µM; DENV2-infected cells, cytopathic effect rescue, plate reader; in the data active = CPE inhibition above about 20%, passing the limit was not always enough; inconclusive = no clear call, values can overlap the other calls; tested in BHK-21 cells;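 note: 0% = median of neutral control wells and 100% = median of positive control wells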
rRNA inh HTS: selective bacterial rRNA inhibition in E. coli | E. coli WT GFP vs humanized-ribosome RFP mutants, fluorescence, 24 h; hits give low values; DMSO median 0, no signal -100 | GFP signal change (wild-type ribosome), % (no concentration beside the values) | hit rate 1.6% among 350,000 | AID 720706;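 active = significant combined selectivity score with lowered wild-type GFP, culture density cut under 30%, mutant RFP and density less affected; inactive = any of these conditions unmet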
FN deposit inh: fibronectin deposition inhibition; AH1F fibroblasts, Alexa488-fibronectin deposition fluorescence, overnight; inhibition, % at 12.6 µM; hit rate 0.086% among 350,000; AID 743247;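 active = mean inhibition across replicates of 30% or more, regardless of how many single replicates reach that level; inconclusive = mean under 30% yet at least half of replicates reach 30%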;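 note: positive control wells lacked labelled fibronectin entirely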
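Assay system: AH1F fibroblast monolayer, labelled fibronectin deposition. Amount: 10000 cells per well. Also added: labelled fibronectin 24 nM. Compound: single-point pinned compound. Incubation: cell attachment 1 h, compound and FN exposure overnight. Detection: fluorescence after three HBSS washes, excitation 485 nm, emission 525 nm. Read-out: inhibition of fibronectin deposition signal.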
Env fusion inh: blocks HIV Env-driven cell-cell fusion | HeLa-JRFL Env/CEM21 cell fusion, luciferase | inhibition, % at 12.3 µM | hit rate 1.1% among 360,000;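 active = mean replicate inhibition score of at least 50 and every replicate individually at or above 50; inconclusive = only one of the two criteria met; inactive = mean below 50 and not all replicates reaching 50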;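 note: 0% = plate neutral controls and 100% = maraviroc near 300 nM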
PGC1a acetyl inh: modulators of PGC1a acetylation; inhibition, % at 15.6 µM; U2OS PGC1a acetylation, AlphaScreen anti-acetyl-lysine; with virally co-expressed GCN5 acetyltransferase; hit rate 0.17% among 350,000;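 active = every replicate shows inhibition of at least 40%; inconclusive = mean inhibition at least 40% but some replicate below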;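 note: 0% = neutral control wells and 100% = positive control wells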
The depositor's hits bear a star; ? = inconclusive; . = not tested or not shown; [ ] = another dose, or the depositor's remark.

SMILES	PglD DTNB	DENV2 CPE rescue	rRNA inh HTS	FN deposit inh	Env fusion inh	PGC1a acetyl inh
c1coc(CNc2c3c(nc4ccccc24)CCC3)c1	-9	.	.	.	75*	2
CC(C)Cn1c(SCC(=O)NC2CC2)nc2ccccc21	1	1	-5	6	95*	-6
CCOC(=O)c1cc(-c2ccc(/C=N\n3cnnc3)o2)ccc1Cl	25*	.	.	.	.	0
CO[C@@H]1CN(C)C(=O)c2cc(NC(=O)c3cnccn3)ccc2OC[C@H](C)N(CCc2ccccc2)C[C@@H]1C	0	-1	2	4	.	-6
C[C@H]1CN([C@@H](C)CO)C(=O)c2cc(C#CC(C)(C)O)cnc2O[C@H]1CN(C)Cc1cccc(F)c1	.	.	0	-6	5[16.7 µM]	-8
COCC(=O)Nc1ccc2c(c1)OC[C@@H](C)N(Cc1cc(F)ccc1F)C[C@@H](C)[C@@H](OC)CN(C)C2=O	0	31*	-2	4	.	2
CN(C)C(=O)c1ccc(-c2ccc([C@@H]3[C@@H](CO)N(C(=O)C4CCC4)[C@H]3C#N)cc2)cc1	4	50*	1	9	7[16.7 µM]	-5
COc1ccc2nc(C)cc(N/N=C/c3ccc(F)cc3)c2c1	-7	-27	-52	2	90*	94*
Cc1noc(C)c1NC(=O)N(C)C[C@H]1Oc2c(NS(=O)(=O)c3cn(C)cn3)cccc2C(=O)N([C@@H](C)CO)C[C@H]1C	-2	-5	7	-10	.	6
COc1ccc(C(=O)c2cc3ccc(O)cc3oc2=O)cc1	3	.	-18*	.	.	7
CN(CCOc1ccccc1)C(=O)c1ccc(OC2CCN(C(=O)C3CC3)CC2)cc1	-4	5	-19*	1	5	2
Cc1ccc(C(=O)c2coc3cc([N+](=O)[O-])c(O)c([N+](=O)[O-])c23)cc1	.	4	-48*	3	-7	.
O=C(Nc1ccc(N2CCOCC2)cc1)c1ccc(S(=O)(=O)N2CCCCC2)cc1	-1	.	.	.	.	-4
C[C@H]1CN([C@@H](C)CO)C(=O)c2cccc(NC(=O)c3ccncc3)c2O[C@@H]1CN(C)C(=O)Nc1cccc2ccccc12	-2	15	6	.	66*[16.7 µM]	5
Cc1c(NC(=O)c2ccc([N+](=O)[O-])o2)cccc1-c1nc2ncccc2o1	4	2	-24*	3	-180	-18
CN(C)C(=O)C[C@H]1CC[C@H](NC(=O)c2ccc(F)cc2)[C@@H](CO)O1	0	1	-1	-9	-13[16.7 µM]	-6
Cc1ccc(-c2ccccc2[C@H]2[C@@H](C#N)N(c3ncc(-c4ccccc4)s3)[C@H]2CO)cc1	.	-4	-1	-11	.	7
CNC[C@H]1Oc2cc(-c3cccnc3)ccc2S(=O)(=O)N([C@@H](C)CO)C[C@@H]1C	0	2	2	.	-18[16.7 µM]	13
CC(C)C#Cc1ccc2c(c1)O[C@@H](CN(C)C(=O)CN(C)C)[C@@H](C)CN([C@@H](C)CO)S2(=O)=O	2	31*	4	.	13[16.7 µM]	-5
C/C(=N\NC(=O)c1cc(-c2ccc(Br)s2)[nH]n1)c1ccncc1	2	?	-18	21	13	1
Cc1cc(O)c2c(c1)C(=O)c1cccc(O)c1C2=O	.	-1	.	-6	-36	.
CCCNC(=O)N1CC2(C1)CN(C(=O)CC)[C@@H](CO)c1c2c2ccc(OC)cc2n1C	.	17	4	.	.	12
C=CCC[C@@H](Cc1ccc(F)cc1)C(=O)OCCNC(=O)[C@@H](CC=C)CC(=O)N[C@H](CO)Cc1ccccc1	-6	44*	-9	0	1	-6
Cc1noc(C)c1S(=O)(=O)Nc1ccc2c(c1)C(=O)N([C@@H](C)CO)C[C@@H](C)[C@H](CN(C)C(=O)CCCN(C)C)OCCCC[C@H](C)O2	3	.	1	.	1[16.7 µM]	10
C[C@H](CO)N1C[C@H](C)[C@H](CN(C)C(=O)c2ccccc2)OCCCC[C@H](C)Oc2ccc(NC(=O)Nc3ccc4c(c3)OCO4)cc2C1=O	2	3	1	.	61*[16.7 µM]	11
SMILES	PglD DTNB	DENV2 CPE rescue	rRNA inh HTS	FN deposit inh	Env fusion inh	PGC1a acetyl inh
O=C(Nc1nc(-c2cccs2)cs1)c1cccc(S(=O)(=O)N2CCCCC2)c1	2	.	.	7	69*	.
C[C@H]1CN([C@@H](C)CO)C(=O)Cc2cc(NC(=O)Nc3cccc4ccccc34)ccc2O[C@H]1CN(C)S(=O)(=O)c1ccc(F)cc1	0	-12	0	.	59*[16.7 µM]	2
O=C(C[C@H]1C[C@H]2c3cc(NC(=O)c4cccnc4)ccc3O[C@H]2[C@@H](CO)O1)NC1CCCC1	.	10	2	-7	.	0
CCOc1ccccc1CNC(=O)Cn1ccc2cc(S(=O)(=O)N3CCCCCC3)ccc21	-1	-4	-1	-2	27	-11
C[C@H](C(=O)N(C)C[C@@H]1OCc2ccccc2-c2ccccc2C(=O)N([C@H](C)CO)C[C@@H]1C)c1ccccc1	.	.	-1	-5	57*[16.7 µM]	2
CC1CCCCN1c1ncnc2ccccc12 (centres undefined)	-1	.	.	.	.	7
C[C@H]1CN([C@@H](C)CO)C(=O)Cc2cc(NS(=O)(=O)c3ccc(Cl)cc3)ccc2O[C@H]1CN(C)S(=O)(=O)c1ccc(F)cc1	2	3	6	.	15[16.7 µM]	-7
Cc1csc(-c2nc3ccccc3n2C(C(=O)NC(C)(C)C)c2ccccc2)c1 (centres undefined)	.	22*	-7	6	57*	.
COc1ccc(C(C(=O)NC2CCCC2)n2c(CSCCOc3ccccc3)nc3ccccc32)cc1 (centres undefined)	.	-8	5	1	78*	.
CCOc1ccc(/C=C(\C(=O)O)c2ccc(S(=O)(=O)N3CCOCC3)s2)cc1OC	4	.	.	9	23	.
Cc1ccc(C(=O)CN2C(=O)c3ccccc3S2(=O)=O)cc1	0	?	8	5	78*	40
Cc1ccc(OCc2ccc(-c3ccccc3)cc2)c([N+](=O)[O-])n1	3	36*	2	-2	-11	-12
Cc1ccc(S(=O)(=O)N(C)C)cc1NC(=O)COC(=O)CCC1CCCC1	.	5	6	1	-6	.
C[C@H](NC(=O)[C@@H]1CCCN1C(=O)OC(C)(C)C)c1ccccc1	.	76*	-10	4	-15	.
